Reference: publication PMC7325368 (Journal of Clinical Oncology, 2020)
“And” between values parts separate entries of the source, which are not always exact repeats. Equal values may be shown once. Read-outs that look alike come from different tables or passages of the source.

What was measured:
B-RAF–mutated melanoma = details: patients with B-RAF–mutated melanoma ref 12, 33; cited from earlier work
VEGFR2 = details: inhibition of VEGFR2 ref 15; cited from earlier work
[1] = test system: B-RAF– or K-RAS/N-RAS–mutated solid tumors; format: in vivo, human
Procedure, shortened: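 Oral test compound once daily: escalation cohorts at 5–60 mg; expansion at 30 mg/d in 21-day cycles in patients with B-RAF or K-RAS/N-RAS mutations. Treatment continued until unacceptable toxicity or withdrawal, with treatment beyond progression allowed if clinically beneficial. Response and stable disease scored per RECIST v1.1, investigator-assessed in expansion. Time-to-event end points summarized by Kaplan-Meier estimators.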

[2] = Plasma pharmacokinetics in patients; format: in vivo; details: human
Procedure, shortened: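 Oral test compound given as a single dose on cycle 1, day 1, then a 2-day treatment-free period for single-dose PK sampling, then once daily on days 4–24 and continuously in 21-day cycles. Doses were 10–60 mg. Plasma was sampled at prespecified time points on cycle 1, day 1 and cycle 2, day 1. Accumulation ratios for Cmax, AUC0-9 and AUC0-24 were taken as cycle 2/cycle 1.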

[3] = test system: patients with advanced/metastatic solid tumors; test: Safety and tolerability; format: in vivo, human
[4] = test system: K-RAS/N-RAS–mutated solid tumors; test: Antitumor activity; format: in vivo, human
[5] = test system: tumor FDG uptake in patients with solid tumors; test: FDG-PET-CT scans; format: in vivo, human
Procedure, shortened: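 Exploratory FDG uptake measured by FDG-PET-CT at screening and again on cycle 2, day 1 (± 3 days) in patients receiving the oral test compound once daily in 21-day cycles. Each patient's on-treatment uptake category was compared with the baseline scan.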

[6] = test system: B-RAF–mutated solid tumors; test: Antitumor activity; format: in vivo, human
[7] = test system: EGFR, DDR1, DDR2, EPHA3, FLT3, VEGFR2, ABL1, RET, EPHGA7, EPHB2, MNK2, and ZAK; details: EPHGA7, EPHB2, MNK2, ZAK ref 15; cited from earlier work
[8] = Dose Expansion (n = 96), 30 mg/d
[9] = K-RAS^mut/N-RAS^mut patients (n = 66), both phases
[10] = cycle 2, day 1, 34 patients (7 missing postbaseline results)
[11] = cycle 2, day 1 vs baseline, 1 patient
[12] = B-RAF^mut patients (n = 53), both phases

CC(C)(C)c1nc(-c2cccc(NS(=O)(=O)c3c(F)cccc3F)c2F)c(-c2ccnc(N)n2)s1 [dabrafenib]
DCR (B-RAF–mutated melanoma): 91%
ORR (B-RAF–mutated melanoma): 50%

O=C1CCc2c(Oc3ccc4c(c3)[C@@H]3[C@H](O4)[C@H]3c3nc4ccc(C(F)(F)F)cc4[nH]3)ccnc2N1 [lifirafenib]
IC50 (VEGFR2): 108 nM
Patients with confirmed clinical responses ([1]; dose escalation, n = 3, all had FDG-PET-CT responses): 8.6%
Median DoR ([1]; dose escalation, 95% CI, 6.8 to 31.7 months): 31.7 months
Median DoR ([1]; dose expansion, 95% CI, 1.9 months to not reached): 11.1 months
Median duration of SD ([1]; dose expansion, 95% CI, 3.5 to 4.9 months): 4.1 months
half-life ([2]; oral): 15 to 59 h
Tmax ([2]; po): 3 h
Patients with dose interruptions/reductions as a result of drug toxicity ([3]; 40 mg/d, typically between days 13 and 28 of cycle 1): 70%
TEAE Abdominal pain, upper, Any Grade ([3]; Dose Escalation (n = 35)): 4 (11.4) No. (%)
TEAE Abdominal pain, upper, Grade ≥ 3 ([3]; Dose Escalation (n = 35)): 0 (0.0) No. (%)
TEAE Gastroesophageal reflux disease, Any Grade ([3]; Dose Escalation (n = 35)): 6 (17.1) No. (%)
TEAE Gastroesophageal reflux disease, Grade ≥ 3 ([3]; Dose Escalation (n = 35)): 0 (0.0) No. (%)
TEAE Musculoskeletal chest pain, Any Grade ([3]; Dose Escalation (n = 35)): 6 (17.1) No. (%)
TEAE Musculoskeletal chest pain, Grade ≥ 3 ([3]; Dose Escalation (n = 35)): 0 (0.0) No. (%)
TEAE Palmoplantar erythrodysesthesia syndrome, Any Grade ([3]; Dose Escalation (n = 35)): 11 (31.4) No. (%)
TEAE Palmoplantar erythrodysesthesia syndrome, Grade ≥ 3 ([3]; Dose Escalation (n = 35)): 2 (5.7) No. (%)
TEAE Upper respiratory tract infection, Any Grade ([3]; Dose Escalation (n = 35)): 6 (17.1) No. (%)
TEAE Upper respiratory tract infection, Grade ≥ 3 ([3]; Dose Escalation (n = 35)): 0 (0.0) No. (%)
TEAE Urinary tract infection, Any Grade ([3]; Dose Escalation (n = 35)): 4 (11.4) No. (%)
TEAE Urinary tract infection, Grade ≥ 3 ([3]; Dose Escalation (n = 35)): 0 (0.0) No. (%)
TEAE γ-Glutamyl transferase increase, Any Grade ([3]; Dose Escalation (n = 35)): 6 (17.1) No. (%)
TEAE γ-Glutamyl transferase increase, Grade ≥ 3 ([3]; Dose Escalation (n = 35)): 4 (11.4) No. (%)
TEAE Abdominal pain, upper, Any Grade [3, 8]: 8 (8.3) No. (%)
TEAE Abdominal pain, upper, Grade ≥ 3 [3, 8]: 2 (2.1) No. (%)
TEAE Gastroesophageal reflux disease, Any Grade [3, 8]: 4 (4.2) No. (%)
TEAE Gastroesophageal reflux disease, Grade ≥ 3 [3, 8]: 0 (0.0) No. (%)
TEAE Musculoskeletal chest pain, Any Grade [3, 8]: 7 (7.3) No. (%)
TEAE Musculoskeletal chest pain, Grade ≥ 3 [3, 8]: 0 (0.0) No. (%)
TEAE Palmoplantar erythrodysesthesia syndrome, Any Grade [3, 8]: 20 (20.8) No. (%)
TEAE Palmoplantar erythrodysesthesia syndrome, Grade ≥ 3 [3, 8]: 1 (1.0) No. (%)
TEAE Upper respiratory tract infection, Any Grade [3, 8]: 5 (5.2) No. (%)
TEAE Upper respiratory tract infection, Grade ≥ 3 [3, 8]: 0 (0.0) No. (%)
TEAE Urinary tract infection, Any Grade [3, 8]: 10 (10.4) No. (%)
TEAE Urinary tract infection, Grade ≥ 3 [3, 8]: 1 (1.0) No. (%)
TEAE γ-Glutamyl transferase increase, Any Grade [3, 8]: 4 (4.2) No. (%)
TEAE γ-Glutamyl transferase increase, Grade ≥ 3 [3, 8]: 4 (4.2) No. (%)
Time to occurrence of dose-limiting thrombocytopenia ([3]; after initial dosing, dose escalation): 2-3 weeks
Patients who experienced reversible DLTs ([3]; among patients eligible for DLT assessment (n = 31), dose escalation): 6 patients
DLT: grade 3 increased ALT ([3]; dose escalation): 1 n
DLT: grade 4 thrombocytopenia ([3]; dose escalation): 5 n
Grade ≥ 3 treatment-related TEAE fatigue ([3]; dose escalation): 11.4%
Grade ≥ 3 treatment-related TEAE hypertension ([3]; dose escalation): 11.4%
Grade ≥ 3 treatment-related TEAE thrombocytopenia ([3]; dose escalation): 14.3%
Patients with TEAEs that led to discontinuation ([3]; dose escalation (n = 35), five patients): 14.3%
Patients with grade ≥ 3 TEAEs (including DLTs) ([3]; dose escalation, 26 patients): 74.3%
Share of patients reporting grade ≥ 3 TEAEs ([3]; dose escalation, 40, 50, and 60 mg/d cohorts): 61.5%
Share of patients reporting grade ≥ 3 TEAEs ([3]; dose escalation, lower-dose cohorts): 38.5%
Dose-limiting thrombocytopenia that occurred at 40 and 60 mg/d ([3]; dose escalation, n = 2 each (eighty percent)): 4 of 5
Maximum tolerated dose (MTD) ([3]; dose escalation, once-daily oral dosing): 40 mg/day
Grade ≥ 3 treatment-related AE fatigue ([3]; dose expansion): 7.3%
Grade ≥ 3 treatment-related AE hypertension ([3]; dose expansion): 8.3%
Patients with TEAEs that led to discontinuation ([3]; dose expansion (n = 96), 19 patients): 19.8%
Patients with serious TEAEs ([3]; dose expansion (n = 96), 56 patients): 58.3%
Patients with grade ≥ 3 TEAEs ([3]; dose expansion (n = 96), 68 patients): 70.8%
Patients with AEs that led to a dose adjustment ([3]; dose expansion, fifty patients): 52%
Patients with TEAEs that led to death (considered unrelated to treatment) ([3]; dose expansion, four patients, 6 TEAEs): 4.2%
Cutaneous SCC or keratoacanthoma ([3]; during the entire study): not reported
DLTs that occurred at doses ≥ 40 mg/d ([3]; of 6 patients with DLTs, dose escalation): 5 patients
Time to platelet count recovery ([3]; platelet transfusion or prednisolone and withholding of lifirafenib): 6 to 20 days
Patients with confirmed PR ([4]; K-RAS codon 12–mutated NSCLC, 30 mg/d): 1 n
Patients with duration of treatment > 1 year ([4]; K-RAS mutations): 5 n
Patients with confirmed responses ([4]; K-RAS mutations, entire study): 2 patients
Responses ([4]; K-RAS/N-RAS–mutated colorectal cancer (n = 20)): No responses
Best overall response (confirmed): CR [4, 9]: 0 No. (%)
Best overall response (confirmed): NE/missing [4, 9]: 15 (22.7) No. (%)
Best overall response (confirmed): PD [4, 9]: 16 (24.2) No. (%)
Best overall response (confirmed): PR [4, 9]: 2 (3.0) No. (%)
Best overall response (confirmed): SD [4, 9]: 33 (50.0) No. (%)
Disease control rate (CR + PR + SD) [4, 9]: 35 (53.0) No. (%)
Objective response rate (CR + PR) [4, 9]: 2 (3.0) No. (%)
Patients with SD ([4]; K-RAS– or N-RAS–mutated CRC): Twelve
Patients with SD ([4]; K-RAS–mutated NSCLC (codon 12 mutated and K-RAS G13D, n = 1 each)): 2 patients
Patients with SD ([4]; K-RAS–mutated endometrial cancer (codon 12 mutated, n = 4; codon 2 mutated, n = 1)): 5 patients
Patients with confirmed PR ([4]; K-RAS–mutated endometrial cancer, 20 mg/d): 1 n
ORR ([4]; patients with K-RAS mutations, entire study): 3.4%
Patients with SD ([4]; patients with K-RAS mutations, entire study, 32 patients): 54.2%
Patients with high FDG uptake [5, 10]: 15 patients
Patients with low FDG uptake [5, 10]: 1 patient
Patients with moderate FDG uptake [5, 10]: 10 patients
Patients with no FDG uptake [5, 10]: 1 patient
Patients who changed from high to low FDG uptake [5, 11]: 2.9%
Patients who changed from low to no FDG uptake [5, 11]: 2.9%
Patients who changed from high to moderate FDG uptake ([5]; cycle 2, day 1 vs baseline, 7 patients): 20.6%
Patients with partial metabolic reduction per EORTC criteria ([5]; dose escalation): 11 patients
Patients with complete metabolic reduction ([5]; dose escalation, B-RAF mutation, 40 mg/d): 1 patient
Patients with partial/complete metabolic reductions by FDG-PET-CT scan ([5]; dose escalation, of 34 patients): 12 patients
Patients with partial/complete metabolic reduction who received ≥ 30 mg/d ([5]; of 12 patients with metabolic reductions): 11 patients
Patients with duration of treatment > 1 year ([6]; B-RAF mutations): 10 n
DCR ([6]; B-RAF^V600–mutated thyroid cancer (3 patients)): 100%
ORR ([6]; B-RAF^V600–mutated thyroid cancer, one of 3 patients confirmed PR): 33.3%
Best overall response (confirmed): CR [6, 12]: 1 (1.9) No. (%)
Best overall response (confirmed): NE/missing [6, 12]: 9 (17.0) No. (%)
Best overall response (confirmed): PD [6, 12]: 8 (15.1) No. (%)
Best overall response (confirmed): SD [6, 12]: 27 (50.9%) No. (%) and 27 (50.9) No. (%)
Disease control rate (CR + PR + SD) [6, 12]: 36 (67.9) No. (%)
Objective response rate (CR + PR) [6, 12]: 9 (17.0) No. (%)
Patients with confirmed PR ([6]; B-RAF–mutated thyroid cancer/PTC): 2 n
Patients with confirmed PR ([6]; human, in vivo): 1 n
IC50s relative to that for B-RAF^V600E [7]: ≤ 10 fold

CCCS(=O)(=O)Nc1ccc(F)c(C(=O)c2c[nH]c3ncc(-c4ccc(Cl)cc4)cc23)c1F [vemurafenib]
ORR (B-RAF–mutated melanoma): 48%
